Legend:
SMMC-7721 [1] = test: Antiproliferative activity against human SMMC7721 cells assessed as growth inhibition incubated up to 4 days by MTS assay; assay type: functional, cell-based; conditions: SMMC-7721, 96 h
In short: (§1)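 Five human tumour cell lines were assayed by MTS. IC50 is the compound concentration that cuts optical density of treated cells by 50% relative to untreated cells. Mean of three independent determinations.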

SMMC-7721 [2] = test: Induction of cell cycle arrest in human SMMC7721 cells assessed as accumulation at G2/M phase at 4 uM after 24 hrs by propidium iodide staining based flow cytometric analysis (reference value: 6.70 +/- 0.63%); assay type: functional
SMMC-7721 [3] = test: Induction of cell cycle arrest in human SMMC7721 cells assessed as accumulation at G0/G1 phase at 8 uM after 24 hrs by propidium iodide staining based flow cytometric analysis (reference value: 63.71 +/- 0.31%); assay type: functional
SMMC-7721 [4] = test: Induction of cell cycle arrest in human SMMC7721 cells assessed as accumulation at sub-G1 phase at 4 uM after 24 hrs by propidium iodide staining based flow cytometric analysis (reference value: 3.173 +/- 0.26%); assay type: functional
SMMC-7721 [5] = test: Induction of cell cycle arrest in human SMMC7721 cells assessed as accumulation at G2/M phase at 8 uM after 24 hrs by propidium iodide staining based flow cytometric analysis (reference value: 6.70 +/- 0.63%); assay type: functional
MCF7 = test: Antiproliferative activity against human MCF7 cells assessed as growth inhibition incubated up to 4 days by MTS assay; assay type: functional, cell-based; conditions: MCF7, 96 h; in short: as §1
SMMC-7721 [6] = test: Induction of apoptosis in human SMMC7721 cells assessed as necrotic cells at 8 uM after 48 hrs by Annexin-V/PI-staining based flow cytometry (reference value: 1.24%); assay type: functional
SMMC-7721 [7] = test: Induction of apoptosis in human SMMC7721 cells assessed as early apoptotic cells at 2 uM after 48 hrs by Annexin-V/PI-staining based flow cytometry (reference value: 1.25%); assay type: functional
SMMC-7721 [8] = test: Induction of cell cycle arrest in human SMMC7721 cells assessed as accumulation at G2/M phase at 2 uM after 24 hrs by propidium iodide staining based flow cytometric analysis (reference value: 6.70 +/- 0.63%); assay type: functional
SW480 = test: Antiproliferative activity against human SW480 cells assessed as growth inhibition incubated up to 4 days by MTS assay; assay type: functional, cell-based; conditions: SW480, 96 h; in short: as §1
SMMC-7721 [9] = test: Induction of apoptosis in human SMMC7721 cells assessed as early apoptotic cells at 4 uM after 48 hrs by Annexin-V/PI-staining based flow cytometry (reference value: 1.25%); assay type: functional
A549 = test: Antiproliferative activity against human A549 cells assessed as growth inhibition incubated up to 4 days by MTS assay; assay type: functional, cell-based; conditions: A549, 96 h; in short: as §1
SMMC-7721 [10] = test: Induction of apoptosis in human SMMC7721 cells assessed as late apoptotic cells at 2 uM after 48 hrs by Annexin-V/PI-staining based flow cytometry (reference value: 0.649%); assay type: functional
SMMC-7721 [11] = test: Induction of apoptosis in human SMMC7721 cells assessed as late apoptotic cells at 4 uM after 48 hrs by Annexin-V/PI-staining based flow cytometry (reference value: 0.649%); assay type: functional
SMMC-7721 [12] = test: Induction of cell cycle arrest in human SMMC7721 cells assessed as accumulation at sub-G1 phase at 8 uM after 24 hrs by propidium iodide staining based flow cytometric analysis (reference value: 3.173 +/- 0.26%); assay type: functional
SMMC-7721 [13] = test: Induction of apoptosis in human SMMC7721 cells assessed as late apoptotic cells at 8 uM after 48 hrs by Annexin-V/PI-staining based flow cytometry (reference value: 0.649%); assay type: functional
SMMC-7721 [14] = test: Induction of apoptosis in human SMMC7721 cells assessed as viable cells at 2 uM after 48 hrs by Annexin-V/PI-staining based flow cytometry (reference value: 96.9%); assay type: functional; conditions: SMMC-7721, 48 h, read-out: Activity
SMMC-7721 [15] = test: Induction of cell cycle arrest in human SMMC7721 cells assessed as accumulation at S phase at 8 uM after 24 hrs by propidium iodide staining based flow cytometric analysis (reference value: 23.26 +/- 0.57%); assay type: functional
SMMC-7721 [16] = test: Induction of apoptosis in human SMMC7721 cells assessed as necrotic cells at 2 uM after 48 hrs by Annexin-V/PI-staining based flow cytometry (reference value: 1.24%); assay type: functional
SMMC-7721 [17] = test: Induction of apoptosis in human SMMC7721 cells assessed as early apoptotic cells at 8 uM after 48 hrs by Annexin-V/PI-staining based flow cytometry (reference value: 1.25%); assay type: functional
SMMC-7721 [18] = test: Induction of cell cycle arrest in human SMMC7721 cells assessed as accumulation at G0/G1 phase at 2 uM after 24 hrs by propidium iodide staining based flow cytometric analysis (reference value: 63.71 +/- 0.31%); assay type: functional
HL-60 = test: Antiproliferative activity against human HL60 cells assessed as growth inhibition incubated up to 4 days by MTS assay; assay type: functional, cell-based; conditions: HL-60, 96 h; in short: as §1
SMMC-7721 [19] = test: Induction of apoptosis in human SMMC7721 cells assessed as viable cells at 4 uM after 48 hrs by Annexin-V/PI-staining based flow cytometry (reference value: 96.9%); assay type: functional; conditions: SMMC-7721, 48 h, read-out: Activity
SMMC-7721 [20] = test: Induction of apoptosis in human SMMC7721 cells assessed as necrotic cells at 4 uM after 48 hrs by Annexin-V/PI-staining based flow cytometry (reference value: 1.24%); assay type: functional
SMMC-7721 [21] = test: Induction of cell cycle arrest in human SMMC7721 cells assessed as accumulation at sub-G1 phase at 2 uM after 24 hrs by propidium iodide staining based flow cytometric analysis (reference value: 3.173 +/- 0.26%); assay type: functional
SMMC-7721 [22] = test: Induction of cell cycle arrest in human SMMC7721 cells assessed as accumulation at S phase at 4 uM after 24 hrs by propidium iodide staining based flow cytometric analysis (reference value: 23.26 +/- 0.57%); assay type: functional
SMMC-7721 [23] = test: Induction of cell cycle arrest in human SMMC7721 cells assessed as accumulation at G0/G1 phase at 4 uM after 24 hrs by propidium iodide staining based flow cytometric analysis (reference value: 63.71 +/- 0.31%); assay type: functional
SMMC-7721 [24] = test: Induction of apoptosis in human SMMC7721 cells assessed as viable cells at 8 uM after 48 hrs by Annexin-V/PI-staining based flow cytometry (reference value: 96.9%); assay type: functional; conditions: SMMC-7721, 48 h, read-out: Activity
SMMC-7721 [25] = test: Induction of cell cycle arrest in human SMMC7721 cells assessed as accumulation at S phase at 2 uM after 24 hrs by propidium iodide staining based flow cytometric analysis (reference value: 23.26 +/- 0.57%); assay type: functional

- IC50 (SMMC-7721 [1]): 3770 nM
- IC50 (MCF7): 2040 nM
- IC50 (SW480): 2320 nM
- IC50 (A549): 4510 nM
- IC50 (HL-60): 2070 nM
SMILES: Cc1cc2c(cc1C)[n+](CC(=O)c1ccc3ccccc3c1)cn2C(c1ccccc1)c1cc2ccccc2oc1=O.[Br-] (centres undefined)
- Activity (SMMC-7721 [2]): 7.59%
- Activity (SMMC-7721 [3]): 70.88%
- Activity (SMMC-7721 [4]): 5.16%
- Activity (SMMC-7721 [5]): 9.68%
- Activity (SMMC-7721 [6]): 2.27%
- Activity (SMMC-7721 [7]): 1.3%
- Activity (SMMC-7721 [8]): 6.92%
- Activity (SMMC-7721 [9]): 4.82%
- Activity (SMMC-7721 [10]): 0.698%
- Activity (SMMC-7721 [11]): 1.39%
- Activity (SMMC-7721 [12]): 2.54%
- Activity (SMMC-7721 [13]): 11.2%
- viability at 2 µM (SMMC-7721 [14]): 96.4%
- Activity (SMMC-7721 [15]): 16.42%
- Activity (SMMC-7721 [16]): 1.58%
- Activity (SMMC-7721 [17]): 25.6%
- Activity (SMMC-7721 [18]): 65.02%
- viability at 4 µM (SMMC-7721 [19]): 93.2%
- Activity (SMMC-7721 [20]): 0.541%
- Activity (SMMC-7721 [21]): 3.25%
- Activity (SMMC-7721 [22]): 22.47%
- Activity (SMMC-7721 [23]): 67.69%
- viability at 8 µM (SMMC-7721 [24]): 60.9%
- Activity (SMMC-7721 [25]): 21.82%
